Screening data (PubChem)
Rows were chosen to be rich in hits. Some 2.6% of all compounds tested hit in one or more screens of this group.
WT yeast gro inh = growth inhibition of WT yeast, mitochondrial fusion screen | inhibition, % at 10 µM | mitochondrial fusion phenotypic screen, WT strain | 2.1% of 190,000 active | AID 1362; in the data active = inhibition above about 58%; tested in S. cerevisiae
Arbovirus inh = antivirals against arbovirus infection; arbovirus infection cell-based antiviral screen; inhibition, % at 10 µM; 0.37% of 200,000 active; in the data active = inhibition above about 30%
TNAP inh no acc = inhibitors of human TNAP without phosphate acceptor; P05186; 0.26% of 200,000 active; purified TNAP, CDP-star luminescence, 30 min; inhibition, % at 20 µM; AID 1012;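 active = tissue-nonspecific alkaline phosphatase inhibition above about 50% at 20 µM in the single-dose screen, limit read from the data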;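 also: 0% = DMSO negative control and 100% = EDTA positive control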
Target sequence (P05186 whole entry, looked up): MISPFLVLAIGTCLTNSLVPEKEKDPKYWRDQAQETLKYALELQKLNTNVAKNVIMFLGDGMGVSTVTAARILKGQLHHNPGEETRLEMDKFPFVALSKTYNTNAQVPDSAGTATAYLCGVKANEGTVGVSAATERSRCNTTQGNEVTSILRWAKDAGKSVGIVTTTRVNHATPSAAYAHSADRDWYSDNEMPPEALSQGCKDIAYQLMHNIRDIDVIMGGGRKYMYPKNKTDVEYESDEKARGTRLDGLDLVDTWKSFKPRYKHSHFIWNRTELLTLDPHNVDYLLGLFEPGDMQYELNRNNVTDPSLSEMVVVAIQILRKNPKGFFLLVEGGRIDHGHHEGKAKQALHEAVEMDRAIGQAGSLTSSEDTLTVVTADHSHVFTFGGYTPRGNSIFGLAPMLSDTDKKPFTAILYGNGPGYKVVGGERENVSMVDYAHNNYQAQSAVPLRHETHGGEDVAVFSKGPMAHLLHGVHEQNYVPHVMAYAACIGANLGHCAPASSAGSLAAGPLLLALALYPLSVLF
TNAP inh hiacc = inhibitors of human TNAP at high phosphate acceptor concentration; P05186; purified TNAP, CDP-star luminescence, 1 M DEA; inhibition, % at 20 µM; AID 1135; 0.03% of 200,000 active;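 active = over 50% inhibition of tissue-nonspecific alkaline phosphatase at 20 µM in the single-dose screen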;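 also: plate controls were DMSO wells for no effect and EDTA-quenched wells as full inhibition for full effect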
TNAP act hiacc = activators of human TNAP at high phosphate acceptor concentration. AID 1136. 200,000 tested, under 10 active. activation factor at 20 µM. P05186. purified TNAP, CDP-star luminescence, 1 M DEA, 30 min; active compounds read high; 0 = EDTA background, 1 = DMSO-only activity;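 active = activation factor at least 2 at 20 µM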
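Measured by: Luminescent substrate turnover signal | Test system: Human TNAP | Input: TNAP 1/800 final | Dosing: 20 µM single point | Schedule: 30 min, room temperature | Controls: EDTA wells as negative control, DMSO wells as positive control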
* = called active by the depositor.

SMILES	WT yeast gro inh	Arbovirus inh	TNAP inh no acc	TNAP inh hiacc	TNAP act hiacc
COc1ccc(-c2nn(-c3ccccc3C)cc2CNC(C)c2cn(C)nc2C)cc1F (stereo not given)	4	0	-6	-1	1
CCOC(=O)CN1C(c2ccc(O)cc2)Nc2ccc(Br)cc2C1c1ccccc1 (stereo not given)	96*	-41	2	-1	1
CC(C)CC(NC(=O)c1ccccc1)C(=O)OCC(=O)Nc1ccc(S(N)(=O)=O)cc1 (stereo not given)	-2	-3	1	0	1
Cc1ccc2cc(C)c3nnc(SCC(=O)Nc4nc5c(s4)CCCC5)n3c2c1	-25	-5	-16	2	1
C/C(=N\NC(=O)COc1ccc([N+](=O)[O-])cc1)C(C)(C)C	8	81*	-2	2	1
CC(=O)Nc1ccc(NC(=O)CCCN2C(=O)c3ccccc3C2=O)cc1	2	-1	-1	-2	1
CCOC(=O)c1cnc(-n2nc(C)cc2C)nc1NC	-37	-6	2	2	1
Cc1cccc(C)c1OC1(c2ccccc2)OC(=O)c2ccccc21 (stereo not given)	5	-9	5	-4	1
CCN(CC)CCN(C(=O)c1c(F)cccc1F)c1nc2cc(C)cc(C)c2s1	59*	-1	1	1	1
Cc1cccc2c(CC(=O)Nc3ccccc3)noc12	-7	-2	-6	-6	1.1
CC(C)C(C)NC(=O)COC(=O)/C=C/c1ccc(S(=O)(=O)N2CCc3ccccc32)cc1 (stereo not given)	8	-3	-6	-4	1
COC(=O)C1=C(C)C(c2ccc(OC)cc2OC)NC(=O)N1 (stereo not given)	-13	6	-12	-5	1
CC1(C)CC(=O)c2cnc(NC(=O)CCc3ccccc3)nc2C1	-4	11	-10	-5	1.1
COc1ccccc1NC(=O)N1CCC(c2nc3ccccc3o2)CC1	6	-3	-6	-3	1
Cc1sc(NC(=O)c2ccco2)c(C(c2ccc(F)cc2)N2CCN(C)CC2)c1C (stereo not given)	95*	-27	-10	0	1
Cc1ccc(C)c(N2CCN(CCCNC(=O)Cn3cccc3C(=O)c3ccccc3C)CC2)c1	80*	-30	-3	-4	1
CC(=O)N1/C(=C/c2ccc(N(C)C)cc2)C(=O)c2ccccc21	63*	-34	41	40	0.6
COc1ccc(CCNC(=O)COc2ccc(C)nc2[N+](=O)[O-])cc1OC	-1	18	5	-8	1.1
O=C(CSc1ccc(F)cc1)NCCSc1ccccc1	28	-6	-8	-3	1
CCOC(=O)N1CCN(c2c(NCCCN3CCCCCC3)c(=O)c2=O)CC1	-14	14	-20	-6	1.1
CC1(C)CC(=O)C(C=Nc2ccc3cn[nH]c3c2)=C(O)C1	6	4	16	1	1
CN1CCC2(CC1)Nc1nc(SCc3ccc(Cl)cc3)nn1C1=C2CN(C)CC1	66*	-27	-10	-3	1
O=C(CSc1nc2nn(-c3ccccc3)c(=O)c-2c2n1CCCCC2)NCCc1ccccc1	4	32*	-11	-6	1.1
O=S(=O)(N1CCOCC1)n1c(Cc2ccccc2)nc2ccccc21	5	-5	-6	-2	1
Brc1ccc(C2NCCS2)cc1 (stereo not given)	-7	5	72*	2	1
SMILES	WT yeast gro inh	Arbovirus inh	TNAP inh no acc	TNAP inh hiacc	TNAP act hiacc
Cc1[nH]n(C(N)=S)c(=O)c1N=Nc1ccc(S(=O)(=O)N2CCCCCC2)cc1	68*	-3	2	16	0.8
COc1ccc2c(c1)-c1nc(NC(=O)c3ccco3)sc1CC2	36	-3	-2	2	1
C/C(=N\NC(=O)C(=O)N/N=C(\C)c1cccc(O)c1)c1cccc(O)c1	-4	5	55*	-3	1
O=C(CSCC(=O)N1CCCCC1)OCC(=O)c1c[nH]c2ccccc12	-10	75*	-4	2	1
O=C(Nc1ncc(Br)s1)C(Cc1ccccc1)n1cccc1 (stereo not given)	82*	-9	-14	-5	1.1
CCOP(=O)(O)c1ccccc1OCCOCCOc1ccccc1P(=O)(O)OCC	2	-4	-15	-6	1.1
COc1ccc(/C=C/C(=O)c2ccc(O)cc2)cc1COc1ccc(F)cc1	90*	-32	9	0	1
COc1cc(N/N=C(\C)c2ccc(O)c(C)c2)nc(-c2ccccc2)n1	92	-36	-3	-3	1
CCOc1ccc(C2C3=C(CCCC3=O)Nc3nc(C(F)(F)F)nn32)cc1OC (stereo not given)	-15	6	-7	-1	1
